Data from ChEMBL document CHEMBL4138058, “Design and synthesis of novel selective estrogen receptor degradation inducers based on the diphenylheptane skeleton” (Medchemcomm, 2017).

How the values were obtained:
Assay type in all cases: cell-based
[1] = target: T1, Estrogen receptor (Homo sapiens) (UniProt P03372); assay: Downregulation of ERalpha expression in human MCF7 cells at 1 uM after 6 hrs in presence of proteasome inhibitor MG132 by Western blot method relative to lamin B
T1 sequence (whole entry): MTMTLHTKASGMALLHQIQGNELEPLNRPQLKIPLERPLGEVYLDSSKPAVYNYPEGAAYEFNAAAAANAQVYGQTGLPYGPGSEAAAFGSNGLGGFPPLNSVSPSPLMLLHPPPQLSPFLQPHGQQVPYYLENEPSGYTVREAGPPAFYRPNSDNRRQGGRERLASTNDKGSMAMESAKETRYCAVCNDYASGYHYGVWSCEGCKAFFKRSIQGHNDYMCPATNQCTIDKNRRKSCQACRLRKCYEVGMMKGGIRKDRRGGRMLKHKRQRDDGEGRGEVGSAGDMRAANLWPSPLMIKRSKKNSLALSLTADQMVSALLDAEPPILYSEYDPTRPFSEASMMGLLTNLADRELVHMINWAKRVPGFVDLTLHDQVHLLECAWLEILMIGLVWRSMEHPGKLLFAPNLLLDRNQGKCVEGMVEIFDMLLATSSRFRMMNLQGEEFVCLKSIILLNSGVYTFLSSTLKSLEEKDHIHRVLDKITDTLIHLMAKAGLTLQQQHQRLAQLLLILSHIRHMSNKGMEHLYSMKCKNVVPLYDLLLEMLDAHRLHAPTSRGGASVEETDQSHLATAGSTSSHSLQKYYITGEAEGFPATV
Outline: (§1)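 MCF-7 cells kept in DMEM with 10% FBS, kanamycin and 10 μg/mL insulin, then exposed to compounds for 6 h. Lysates made in SDS buffer (0.1 M Tris-HCl pH 8.0, 10% glycerol, 1% SDS), boiled, BCA-normalized and run on SDS-PAGE. Blots probed with anti-ERα, AR, AhR or VDR and β-actin or lamin B. Chemiluminescence quantified as target/loading-protein ratio; means ± S.E., n=3.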

[2] = target: T2, Androgen receptor (Homo sapiens) (UniProt P10275); assay: Downregulation of androgen receptor expression in human MCF7 cells at 1 uM after 6 hrs in presence of proteasome inhibitor MG132 by Western blot method relative to lamin B; outline: as §1
T2 sequence (whole entry): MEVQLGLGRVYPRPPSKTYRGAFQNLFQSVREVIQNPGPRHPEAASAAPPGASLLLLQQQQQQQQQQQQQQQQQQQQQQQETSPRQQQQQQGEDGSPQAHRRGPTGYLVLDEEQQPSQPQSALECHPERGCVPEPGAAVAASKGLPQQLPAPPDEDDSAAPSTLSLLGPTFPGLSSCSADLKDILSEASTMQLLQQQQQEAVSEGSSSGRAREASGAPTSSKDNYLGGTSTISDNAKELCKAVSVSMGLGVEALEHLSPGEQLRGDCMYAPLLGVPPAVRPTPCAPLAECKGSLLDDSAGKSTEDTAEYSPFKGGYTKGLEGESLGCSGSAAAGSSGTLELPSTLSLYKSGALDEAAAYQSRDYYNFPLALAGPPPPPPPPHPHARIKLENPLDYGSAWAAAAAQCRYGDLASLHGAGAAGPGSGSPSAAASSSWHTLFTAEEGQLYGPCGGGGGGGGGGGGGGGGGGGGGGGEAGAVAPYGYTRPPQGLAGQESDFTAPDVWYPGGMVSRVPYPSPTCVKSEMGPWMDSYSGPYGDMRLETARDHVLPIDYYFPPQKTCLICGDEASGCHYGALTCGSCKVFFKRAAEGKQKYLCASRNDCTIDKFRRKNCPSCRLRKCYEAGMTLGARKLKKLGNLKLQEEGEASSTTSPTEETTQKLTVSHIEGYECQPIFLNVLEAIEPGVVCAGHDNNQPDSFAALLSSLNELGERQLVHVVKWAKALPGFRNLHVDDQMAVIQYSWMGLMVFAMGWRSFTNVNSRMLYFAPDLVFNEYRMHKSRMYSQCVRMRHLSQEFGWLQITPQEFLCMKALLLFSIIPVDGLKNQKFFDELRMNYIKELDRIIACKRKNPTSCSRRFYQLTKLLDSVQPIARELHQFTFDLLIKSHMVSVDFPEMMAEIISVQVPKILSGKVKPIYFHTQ

[3] = target: T3, Aryl hydrocarbon receptor (Homo sapiens, UniProt P35869); assay: Downregulation of AhR expression in human MCF7 cells at 1 uM after 6 hrs in presence of proteasome inhibitor MG132 by Western blot method relative to lamin B; conditions: mcf7, 6 h; outline: as §1
T3 sequence (P35869 whole entry): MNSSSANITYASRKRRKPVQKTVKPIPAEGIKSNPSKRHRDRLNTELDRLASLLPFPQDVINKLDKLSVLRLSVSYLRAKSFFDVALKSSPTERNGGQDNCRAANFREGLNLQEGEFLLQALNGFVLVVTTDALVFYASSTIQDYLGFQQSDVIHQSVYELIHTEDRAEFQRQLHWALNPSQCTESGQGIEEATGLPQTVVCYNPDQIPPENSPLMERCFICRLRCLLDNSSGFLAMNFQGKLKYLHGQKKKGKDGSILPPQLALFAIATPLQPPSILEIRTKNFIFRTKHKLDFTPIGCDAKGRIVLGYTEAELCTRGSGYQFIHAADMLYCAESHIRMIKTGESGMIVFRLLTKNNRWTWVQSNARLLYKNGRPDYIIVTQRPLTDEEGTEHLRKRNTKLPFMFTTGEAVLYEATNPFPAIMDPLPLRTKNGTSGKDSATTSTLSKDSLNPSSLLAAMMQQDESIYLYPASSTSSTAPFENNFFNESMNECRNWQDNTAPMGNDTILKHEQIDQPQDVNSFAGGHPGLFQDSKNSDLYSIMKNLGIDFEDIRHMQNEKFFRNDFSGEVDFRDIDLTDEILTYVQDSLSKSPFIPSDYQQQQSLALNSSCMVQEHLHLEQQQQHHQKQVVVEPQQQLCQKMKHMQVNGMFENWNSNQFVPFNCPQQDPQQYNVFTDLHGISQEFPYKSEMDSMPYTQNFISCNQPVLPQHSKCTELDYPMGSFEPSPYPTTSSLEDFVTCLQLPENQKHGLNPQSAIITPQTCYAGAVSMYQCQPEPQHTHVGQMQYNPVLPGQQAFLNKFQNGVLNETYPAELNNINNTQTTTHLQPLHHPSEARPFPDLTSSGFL

SMILES: CCCCCCCCCCNCCOc1ccc(C(CCC)(CCC)c2ccc(O)c(C)c2)cc1C
- Activity [1]: 117%
- Activity [2]: 96%
- Activity [3]: 105%
